Experimental data: ChEMBL document CHEMBL1128196, “Topographical modification of melanotropin peptide analogues with beta-methyltryptophan isomers at position 9 leads to differential potencies and prolonged biological activities” (J Med Chem, 1995)
pEC50, pIC50: −log10 of the molar value.

Columns and labels:
[1] = Relative rate determined by setting MTII equal to 1 and dividing the apparent k-1 by the MTII value; type: ADME
[2] = biological target: T1, Melanocyte-stimulating hormone receptor (Homo sapiens, UniProt Q01726); test: Effective concentration against Melanocortin 1 receptor transfected into L-cells was determined by concentration of peptide for 50% maximal cAMP generation; type: functional
T1 sequence (Q01726 whole entry): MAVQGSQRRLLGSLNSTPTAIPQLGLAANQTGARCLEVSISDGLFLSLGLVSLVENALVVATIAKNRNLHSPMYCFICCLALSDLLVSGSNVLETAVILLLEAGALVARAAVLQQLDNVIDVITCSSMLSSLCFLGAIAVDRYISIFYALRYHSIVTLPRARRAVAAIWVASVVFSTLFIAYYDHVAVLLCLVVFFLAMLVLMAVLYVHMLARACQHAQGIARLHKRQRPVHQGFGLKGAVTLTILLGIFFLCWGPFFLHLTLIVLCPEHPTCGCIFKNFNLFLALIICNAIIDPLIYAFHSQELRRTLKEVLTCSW
Method in brief: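 Human MC1R stably transfected into mouse L-cells, grown to confluence. Stopped with ice-cold ethanol. cAMP in the dried supernatant measured by competitive binding kit. Value is concentration for 50% maximal cAMP generation; n = 4.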

[3] = biological target: T1, Melanocyte-stimulating hormone receptor; test: The concentration that inhibits 50% specific binding was determined against the Melanocortin 1 receptor
Method in brief: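 Cloned human MC1R stably expressed in L-cells, grown to confluence. Cells washed in binding buffer (MEM, 25 mM HEPES pH 7.4, 0.2% BSA, phenanthroline, leupeptin, bacitracin). Cells washed, lysed in NaOH/Triton, gamma counted.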

[4] = biological target: Melanocortin 1 receptor (Rana pipiens); test: Effective concentration for the effect of Melanocortin 1 receptor in the frog skin.

Structure (SMILES)	Relative dissociation rate [1]	pEC50 [2]	pIC50 [3]	pEC50 [4]
CCCC[C@H](NC(C)=O)C(=O)N[C@@H](CC(=O)O)C(=O)N[C@@H](Cc1c[nH]cn1)C(=O)N[C@@H](Cc1ccccc1)C(=O)N[C@@H](CCCN=C(N)N)C(=O)N[C@@H](C(=O)N[C@@H](CCCCN)C(N)=O)[C@H](C)c1c[nH]c2ccccc12	2.33	9.40	8.70	
CCCC[C@H](NC(C)=O)C(=O)N[C@H]1CC(=O)NCCCCC(C(N)=O)NC(=O)C([C@H](C)c2c[nH]c3ccccc23)NC(=O)[C@H](CCCN=C(N)N)NC(=O)C(Cc2ccccc2)NC(=O)[C@H](Cc2c[nH]cn2)NC1=O (single isomer, unassigned)	2.5	8.52	7.82	7.54
CCCC[C@H](NC(C)=O)C(=O)N[C@H]1CC(=O)NCCCCC(C(N)=O)NC(=O)C([C@@H](C)c2c[nH]c3ccccc23)NC(=O)[C@H](CCCN=C(N)N)NC(=O)C(Cc2ccccc2)NC(=O)[C@H](Cc2c[nH]cn2)NC1=O (single isomer, unassigned)	0.75	9.52	9.30	9.36
CCCC[C@H](NC(C)=O)C(=O)N[C@H]1CC(=O)NCCCCC(C(N)=O)NC(=O)[C@@H]([C@@H](C)c2c[nH]c3ccccc23)NC(=O)[C@H](CCCN=C(N)N)NC(=O)C(Cc2ccccc2)NC(=O)[C@H](Cc2c[nH]cn2)NC1=O (single isomer, unassigned)	2.58	9.00	8.52	10.22
